Compound activity as filed in PubChem.
DAGLB inhibitor: DAGLB lipase inhibitors, primary screen, biochemical, fluorescence, HTS; Diacylglycerol lipase-beta (Homo sapiens), Q8NCG7; HEK293T DAGLB membrane lysate, EnzChek fluorogenic substrate; inhibition, % at 5.17 µM; 0.059% of 340,000 active; AID 504411, 2011; in the data active = inhibition above about 34%
Target sequence (Q8NCG7 whole entry, looked up): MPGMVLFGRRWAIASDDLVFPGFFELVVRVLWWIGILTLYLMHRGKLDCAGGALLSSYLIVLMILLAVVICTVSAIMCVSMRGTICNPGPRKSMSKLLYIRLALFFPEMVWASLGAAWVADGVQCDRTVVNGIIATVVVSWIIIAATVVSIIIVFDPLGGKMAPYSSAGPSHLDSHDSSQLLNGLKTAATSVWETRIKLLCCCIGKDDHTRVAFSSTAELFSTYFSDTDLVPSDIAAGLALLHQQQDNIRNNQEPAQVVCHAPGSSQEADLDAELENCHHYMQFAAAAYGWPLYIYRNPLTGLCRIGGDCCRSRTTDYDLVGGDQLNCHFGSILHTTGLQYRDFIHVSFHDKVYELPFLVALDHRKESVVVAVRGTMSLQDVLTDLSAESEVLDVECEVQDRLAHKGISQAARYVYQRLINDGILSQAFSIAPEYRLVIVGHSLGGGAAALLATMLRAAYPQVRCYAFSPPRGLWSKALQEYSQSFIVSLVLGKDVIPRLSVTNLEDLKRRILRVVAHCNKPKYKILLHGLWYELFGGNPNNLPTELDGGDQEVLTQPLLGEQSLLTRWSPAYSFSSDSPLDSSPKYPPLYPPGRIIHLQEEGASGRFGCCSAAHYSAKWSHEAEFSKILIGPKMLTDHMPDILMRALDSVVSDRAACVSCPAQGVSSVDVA
PLC-beta3 inh: human PLC-beta3 inhibitors, primary screen, biochemical, fluorescence; Purified PLC-beta3, fluorogenic substrate; 0.18% of 370,000 active; 1-phosphatidylinositol 4,5-bisphosphate phosphodiesterase beta-3 (Homo sapiens), Q01970; inhibition, % at 12.2 µM
HGIII-sPLA2 inh: human group III sPLA2 inhibitors, primary screen, biochemical, QFRET, BODIPY PC-A2 liposome substrate | Group 3 secretory phospholipase A2 (Homo sapiens), Q9NZ20 | QFRET BODIPY PC-A2 liposome hydrolysis, fluorescence | inhibition, % at 12.2 µM | 0.56% of 370,000 active;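 active = inhibition above mean plus 3 SD of compounds lying within the high and low control bounds, cut at about 19% in these data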
Tb MetRS inh: T. brucei MetRS inhibitors, primary screen, biochemical, luminescence; methionyl-tRNA synthetase (Trypanosoma brucei brucei); AID 624268, 2012; 0.4% of 360,000 active; purified T. brucei MetRS, ATP depletion, Kinase-Glo luminescence; inhibition, % at 11.9 µM;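 active = inhibition above a per-plate cutoff of the control wells' mean inhibition plus 3 SD, cut at about 5.5% in these data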
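Material: T. brucei methionyl-tRNA synthetase, purified; reagent: substrates ATP, L-methionine and bulk Escherichia coli tRNA; dosing: 11.9 µM single point; timing: 15 min plus 2 h at 25 °C; detection: luminescence of leftover ATP; evaluation: % inhibition; control set: DMSO-only wells as low control; replicates: singlicate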
PLC-gamma1 inh: PLC-gamma1 enzyme inhibitors, primary screen, biochemical, fluorescence, purified enzyme; 1-phosphatidylinositol 4,5-bisphosphate phosphodiesterase gamma-1 (Homo sapiens), P19174; fluorogenic substrate; inhibition, % at 12.2 µM; 0.84% of 370,000 active; AID 720700, 2013; in the data active = inhibition above about 9.5%
PLCg1 ctr: PLC-gamma1 enzyme inhibitors, counter-screen for PLC-beta3 inhibitor project, biochemical, fluorescence | inhibition, % at 12.3 µM | purified PLC-gamma1, fluorogenic substrate | shares compounds with PLC-gamma1 inh | 3.1% of 3,300 active; in the data active = inhibition above about 9.5%
PLCbeta3 conf: PLC-beta3 inhibitor confirmation, biochemical, fluorescence, purified enzyme | shares compounds with PLC-gamma1 inh | fluorogenic substrate fluorescence | inhibition, % at 12.3 µM | 1% of 3,300 active | AID 743261, 2014
Numbers stand for hits; i = inactive; nt = no result shown. Only some compounds are listed: those with a hit (about 1.9% of all), similar ones and a draw of the others. Cut-off read from the data, not from the text of the source, unless noted: active = inhibition above about 11%; inactive = the rest.

SMILES | DAGLB inhibitor | PLC-beta3 inh | HGIII-sPLA2 inh | Tb MetRS inh | PLC-gamma1 inh | PLCg1 ctr | PLCbeta3 conf
C=C(C)CN=c1scc(C)n1/N=C/c1ccco1 | i | i | i | i | i | nt | nt
CC(C)CNC(=O)OCc1cn(Cc2ccccc2F)nn1 | nt | i | i | nt | i | nt | nt
Cc1ccccc1C(=O)N[C@@H](CC(C)C)C(=O)N1CCC[C@H]1C(=O)NCc1ccccc1 | nt | i | i | nt | i | nt | nt
CCOc1ccc(CN2CCN(c3ncnc4scc(-c5ccccc5)c34)CC2)cc1 | i | i | i | i | 10.0 | i | i
CCOC(=O)c1cnc2ccc(C)cc2c1NCCN1CCOCC1 | i | i | i | i | 10.9 | i | i
CCOC(=O)[C@H]1[C@H]2COc3ccccc3[C@@H]2N2C(=O)c3cc(OC)ccc3NC(=O)[C@@]12C | i | i | i | i | i | nt | nt
CCc1ccc(NC(=O)C2=CC(c3cccs3)=NS(=O)(=O)N2C)cc1 | i | i | i | i | 16 | i | i
COc1cc(C(N)=O)ccc1OCc1ccccc1 | i | 11 | i | i | i | i | i
CCC(=O)c1ccc(OCC(O)CN2CCN(S(=O)(=O)N3CCCCC3)CC2)cc1 (stereo not given) | i | i | i | i | 9.6 | i | i
Nc1[nH]c(C(=O)c2ccc(Br)cc2)c(-c2ccc(Cl)cc2)c1C(=O)NCCc1c[nH]c2ccccc12 | nt | i | i | nt | i | nt | nt
COc1cc(/C=C2\SC(=S)N(NS(=O)(=O)c3ccc(C)cc3)C2=O)ccc1O | i | i | i | i | i | nt | nt
Cc1ccc(-c2nn(CCC(N)=O)c(=O)c3ccccc23)cc1 | i | nt | nt | i | nt | nt | nt
COc1ccc(-c2cc(C(=O)Nc3ccc(C)c(C)c3)no2)cc1 | i | i | i | i | 12 | i | i
CCN(CC)C(=O)[C@H]1C[C@@H]2[C@H](C[C@@H](c3ccccc3)[C@H]1C)N(c1ccc(F)cc1)C(=O)N2C/C=C(\C)CCC=C(C)C | nt | i | i | nt | i | nt | nt
O=c1cc([O-])[n+]2c3n1CCCN3CCC2 | i | 12.2 | i | i | i | i | i
COC(=O)C1CN(Cc2ccccc2)CCS(=O)(=O)N1Cc1cccc(Cl)c1 (stereo not given) | nt | i | i | nt | i | nt | nt
O=C(N/N=C/c1c(F)c(F)c(F)c(F)c1F)c1cc(-c2ccccc2)nc2ccccc12 | i | i | i | i | 14 | i | i
CS(=O)(=O)N1CCN(c2ccccc2NC(=S)NC(=O)c2ccccc2[N+](=O)[O-])CC1 | i | i | i | i | 9.9 | i | i
CC(=O)NC12CC3CC(C1)CC(C(=O)N(C)Cc1cccc(Cl)c1Cl)(C3)C2 | i | i | i | i | 13 | i | i
O=C(O)c1ccccc1N1C(=O)C2C3c4ccccc4C(Br)(c4ccccc43)C2C1=O (stereo not given) | i | i | i | i | 18 | i | i
CCOC(=O)c1ccc(NC(=O)c2nc[nH]c2C(=O)NC2CCN(C(=O)OC(C)(C)C)CC2)cc1 | i | i | i | i | 11 | i | i
C[C@H]1CN(C(=O)OC(C)(C)C)CCN1c1ccc(Br)c(C#N)c1 | nt | i | i | nt | i | nt | nt
Cc1ccc(/C=C/C(=O)O)cc1S(=O)(=O)N1CCc2ccccc2C1 | i | i | i | i | 11.4 | i | i
CS(=O)(=O)N1CCN(CC2CC3C=CC2C3)CC1 (stereo not given) | i | i | i | i | 10.0 | i | i
COc1ccccc1NC(=O)CNC(c1ccccc1)c1ccccc1 | i | i | i | i | 13.2 | i | i
SMILES | DAGLB inhibitor | PLC-beta3 inh | HGIII-sPLA2 inh | Tb MetRS inh | PLC-gamma1 inh | PLCg1 ctr | PLCbeta3 conf
CN(C)c1ccc(P(=O)(Nc2ccccc2)N2CCOCC2)c(NC(=O)c2cccs2)c1 (stereo not given) | i | i | i | i | i | nt | nt
COc1cccc(-c2ccc(CN3C(C(C)C)C(=O)N(Cc4cn(CCC5OCCO5)nn4)CCS3(=O)=O)cc2)c1OC (stereo not given) | nt | i | i | i | 12.3 | i | i
COc1ccc(-c2cc(C3CCNCC3)[nH]n2)cc1 | i | i | i | i | 16 | i | i
COc1ccc2c3c([nH]c2c1)C1=NCC[C@]12c1ccccc1N=CN2CC3 | nt | i | i | nt | i | nt | nt
CC(=O)NS(=O)(=O)c1ccc(N=NN2CCOCC2)cc1 | i | 11.5 | i | i | 9.8 | i | i
CC(C)(C)OC(=O)NCCc1ccccc1/C=C/S(=O)(=O)NCc1ccccc1 | nt | i | i | nt | i | nt | nt
COc1ccc(N(CC(=O)NC2CCCCC2)S(=O)(=O)c2cccnc2)cc1 | i | i | i | i | i | nt | nt
Nc1ccn([C@H]2CS[C@@H](CO)O2)c(=O)n1 | i | i | i | i | i | nt | nt
CCN1C(=O)N[C@H]2C[C@@H](c3ccccc3)[C@@H](C)[C@@H](C(=O)N3CCCC3)C[C@H]21 | nt | i | i | nt | i | nt | nt
CCOC(=O)c1c(CSC(=N)N)n(C)c2cc(Br)c(OC(C)=O)cc12 | i | i | i | i | i | nt | nt
CCn1c(CNc2ccc(C)cc2)nnc1SCC(N)=O | i | i | i | i | 9.7 | i | i
CC1CCc2cc(F)ccc2N1C(=O)CSc1nnc2c3ccccc3n(C)c2n1 (stereo not given) | i | i | i | i | 9.7 | i | i
Cc1cccc2sc(NNC(=O)C3COc4ccccc4O3)nc12 (stereo not given) | i | i | i | i | i | nt | nt
CC1CCC2(CC1)CCC2NCc1ccc(Cl)c(Cl)c1 (stereo not given) | nt | i | i | nt | i | nt | nt
COc1ccc(NC(=O)CN(C)C2CCCCC2)c([N+](=O)[O-])c1 | i | i | i | i | 12.0 | i | i
COC(=O)[C@]12C[C@H](CC(=O)NCCCCc3ccccc3)C(=O)N(CCc3ccc(OC)c(OC)c3)C1=C[C@H](COCc1ccccc1)O[C@@H]2C | nt | i | i | nt | i | nt | nt
Cc1cnc(C)c(Nc2nc(C(N)Cc3ccc(F)cc3)cs2)n1 (stereo not given) | nt | i | i | i | i | nt | nt
Cn1c(=NC(=O)C2CC2)sc2cccc(F)c21 | i | i | i | i | 11 | i | i
CC(C)N(c1cc(=O)nc2ccccn12)C(C)C | nt | i | i | nt | i | nt | nt
Cn1cc(C(=O)NC2C3CC4CC(C3)CC2C4)cn1 (stereo not given) | i | i | i | i | 12.1 | i | i
O=C(CSc1ccc(Br)c2cccc(Cl)c12)Nc1ccc(S(=O)(=O)Nc2nccs2)cc1 | i | i | i | i | 11 | i | i
